Measurements published in ChEMBL document CHEMBL4715745, “Synthesis and biological evaluation of novel FK228 analogues as potential isoform selective HDAC inhibitors” (Eur J Med Chem, 2016).

Legend:
MKN-1 = assay: Growth inhibition of human MKN-1 cells measured after 48 hrs by sulforhodamine B assay; assay type: functional
Method in brief: (§1)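 Panel of 39 human cancer cell lines tested at the Japanese Foundation for Cancer Research. Five concentrations per compound, spanning 10⁻¹¹–10⁻⁷ M, 10⁻¹⁰–10⁻⁶ M or 10⁻⁸–10⁻⁴ M, were used to build dose-response curves. GI₅₀ is the concentration giving 50% growth inhibition relative to control.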

SNB-75 = assay: Growth inhibition of human SNB-75 cells measured after 48 hrs by sulforhodamine B assay; assay type: functional; method in brief: as §1
KM12 = assay: Growth inhibition of human KM12 cells measured after 48 hrs by sulforhodamine B assay; assay type: functional; method in brief: as §1
NCI-H460 = assay: Growth inhibition of human NCI-H460 cells measured after 48 hrs by sulforhodamine B assay; assay type: functional; method in brief: as §1
HCT-15 = assay: Growth inhibition of human HCT-15 cells measured after 48 hrs by sulforhodamine B assay; assay type: functional; method in brief: as §1
SK-OV-3 = assay: Growth inhibition of human SK-OV-3 cells measured after 48 hrs by sulforhodamine B assay; assay type: functional; method in brief: as §1
RXF 631 = assay: Growth inhibition of human RXF 631 cells measured after 48 hrs by sulforhodamine B assay; assay type: functional; method in brief: as §1
MKN-7 = assay: Growth inhibition of human MKN-7 cells measured after 48 hrs by sulforhodamine B assay; assay type: functional; method in brief: as §1
SF-539 = assay: Growth inhibition of human SF-539 cells measured after 48 hrs by sulforhodamine B assay; assay type: functional; method in brief: as §1
[1] = Growth inhibition of human HBC4 cells measured after 48 hrs by sulforhodamine B assay; assay type: functional; method in brief: as §1
SF-295 = assay: Growth inhibition of human SF-295 cells measured after 48 hrs by sulforhodamine B assay; assay type: functional; method in brief: as §1
[2] = target: T1, Protein deacetylase HDAC6 (Mus musculus, UniProt Q9Z2V5); assay: Inhibition of mouse HDAC6 expressed in 293T cells using Ac-KGLGK(Ac)-MCA as substrate incubated for 30 mins in presence of 0.1 mM DTT by fluorescence plate reader assay; set-up: species or system HEK293T
T1 sequence (Q9Z2V5 whole entry): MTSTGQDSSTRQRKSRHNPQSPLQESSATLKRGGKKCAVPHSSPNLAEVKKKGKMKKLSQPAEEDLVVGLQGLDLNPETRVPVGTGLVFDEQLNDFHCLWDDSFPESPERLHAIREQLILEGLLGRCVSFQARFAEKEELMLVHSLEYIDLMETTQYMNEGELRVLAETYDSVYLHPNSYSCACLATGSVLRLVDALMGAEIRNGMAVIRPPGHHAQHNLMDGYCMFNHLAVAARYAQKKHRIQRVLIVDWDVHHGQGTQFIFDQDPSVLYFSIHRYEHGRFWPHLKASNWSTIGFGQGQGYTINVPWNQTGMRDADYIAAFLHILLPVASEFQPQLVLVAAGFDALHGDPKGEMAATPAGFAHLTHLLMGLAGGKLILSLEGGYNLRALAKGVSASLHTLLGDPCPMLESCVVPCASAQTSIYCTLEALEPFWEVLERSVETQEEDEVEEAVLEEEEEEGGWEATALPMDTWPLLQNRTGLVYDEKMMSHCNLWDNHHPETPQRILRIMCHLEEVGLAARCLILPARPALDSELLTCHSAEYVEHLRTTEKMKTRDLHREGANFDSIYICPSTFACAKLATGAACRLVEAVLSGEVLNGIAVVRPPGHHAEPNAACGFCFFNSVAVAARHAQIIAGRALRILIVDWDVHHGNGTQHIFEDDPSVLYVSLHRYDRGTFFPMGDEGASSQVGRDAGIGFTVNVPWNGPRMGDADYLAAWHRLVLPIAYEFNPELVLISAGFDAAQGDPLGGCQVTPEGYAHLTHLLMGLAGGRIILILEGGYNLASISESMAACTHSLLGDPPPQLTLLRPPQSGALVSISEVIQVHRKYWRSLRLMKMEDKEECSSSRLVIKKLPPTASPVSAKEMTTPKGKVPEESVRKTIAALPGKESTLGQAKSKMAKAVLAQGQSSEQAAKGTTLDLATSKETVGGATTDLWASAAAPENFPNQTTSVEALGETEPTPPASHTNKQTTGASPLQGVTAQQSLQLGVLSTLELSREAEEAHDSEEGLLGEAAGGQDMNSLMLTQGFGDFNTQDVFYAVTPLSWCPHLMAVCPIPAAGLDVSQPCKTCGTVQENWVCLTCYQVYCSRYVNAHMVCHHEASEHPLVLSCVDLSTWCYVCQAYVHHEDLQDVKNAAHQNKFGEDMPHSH
Method in brief: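 HDAC enzyme assay run in the presence of 0.1 mM dithiothreitol (DTT); IC₅₀ determined.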

OVCAR-4 = assay: Growth inhibition of human OVCAR-4 cells measured after 48 hrs by sulforhodamine B assay; assay type: functional; method in brief: as §1
MDA-MB-231 = assay: Growth inhibition of human MDA-MB-231 cells measured after 48 hrs by sulforhodamine B assay; assay type: functional; method in brief: as §1
MKN-28 = assay: Growth inhibition of human MKN-28 cells measured after 48 hrs by sulforhodamine B assay; assay type: functional; method in brief: as §1
DU-145 = assay: Growth inhibition of human DU-145 cells measured after 48 hrs by sulforhodamine B assay; assay type: functional; method in brief: as §1
NCI-H23 = assay: Growth inhibition of human NCI-H23 cells measured after 48 hrs by sulforhodamine B assay; assay type: functional; method in brief: as §1
St-4 = assay: Growth inhibition of human St-4 cells measured after 48 hrs by sulforhodamine B assay; assay type: functional; method in brief: as §1
ACHN = assay: Growth inhibition of human ACHN cells measured after 48 hrs by sulforhodamine B assay; assay type: functional; method in brief: as §1
MKN-74 = assay: Growth inhibition of human MKN-74 cells measured after 48 hrs by sulforhodamine B assay; assay type: functional; method in brief: as §1
[3] = Selectivity index, ratio of IC50 for mouse HDAC6 expressed in 293T cells to IC50 for human HDAC1 expressed in 293T cells using Ac-KGLGK(Ac)-MCA as substrate incubated for 30 mins in presence of 0.1 mM DTT by fluorescence plate reader assay; details: 0.5 h
Method in brief: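 Ratio of HDAC6 IC₅₀ to HDAC1 IC₅₀, taken as selectivity for class I HDAC1 over class II HDAC6. Both enzyme assays were run in the presence of 0.1 mM DTT.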

MCF7 = assay: Growth inhibition of human MCF7 cells measured after 48 hrs by sulforhodamine B assay; assay type: functional; method in brief: as §1
HT-29 = assay: Growth inhibition of human HT-29 cells measured after 48 hrs by sulforhodamine B assay; assay type: functional; method in brief: as §1
Histone deacetylase 1 = Histone deacetylase 1 (Homo sapiens, UniProt Q13547); assay: Inhibition of human HDAC1 expressed in 293T cells using Ac-KGLGK(Ac)-MCA as substrate incubated for 30 mins in presence of 0.1 mM DTT by fluorescence plate reader assay; set-up: species or system HEK293T
Chain of Histone deacetylase 1 (Q13547 whole entry): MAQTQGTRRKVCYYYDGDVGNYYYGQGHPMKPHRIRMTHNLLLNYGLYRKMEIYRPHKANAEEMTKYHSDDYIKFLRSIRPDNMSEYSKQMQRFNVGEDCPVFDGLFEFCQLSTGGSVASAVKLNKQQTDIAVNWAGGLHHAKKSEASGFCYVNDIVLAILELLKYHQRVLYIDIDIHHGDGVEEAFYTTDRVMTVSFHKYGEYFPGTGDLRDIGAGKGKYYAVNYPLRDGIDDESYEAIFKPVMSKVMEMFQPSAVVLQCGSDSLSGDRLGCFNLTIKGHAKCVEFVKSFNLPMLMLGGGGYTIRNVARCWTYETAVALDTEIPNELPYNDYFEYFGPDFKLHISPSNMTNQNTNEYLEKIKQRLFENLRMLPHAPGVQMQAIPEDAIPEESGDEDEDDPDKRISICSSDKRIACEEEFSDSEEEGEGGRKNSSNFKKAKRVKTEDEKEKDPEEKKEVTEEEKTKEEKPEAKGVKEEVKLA

[4] = Growth inhibition of human HBC5 cells measured after 48 hrs by sulforhodamine B assay; assay type: functional; method in brief: as §1
LOX IMVI = assay: Growth inhibition of human LOX IMVI cells measured after 48 hrs by sulforhodamine B assay; assay type: functional; method in brief: as §1
[5] = Growth inhibition of human BSY1 cells measured after 48 hrs by sulforhodamine B assay; assay type: functional; details: BSY-1; method in brief: as §1
OVCAR-5 = assay: Growth inhibition of human OVCAR-5 cells measured after 48 hrs by sulforhodamine B assay; assay type: functional; method in brief: as §1
MKN-45 = assay: Growth inhibition of human MKN-45 cells measured after 48 hrs by sulforhodamine B assay; assay type: functional; method in brief: as §1
DMS-114 = assay: Growth inhibition of human DMS-114 cells measured after 48 hrs by sulforhodamine B assay; assay type: functional; method in brief: as §1
NCI-H226 = assay: Growth inhibition of human NCI-H226 cells measured after 48 hrs by sulforhodamine B assay; assay type: functional; method in brief: as §1
PC-3 = assay: Growth inhibition of human PC-3 cells measured after 48 hrs by sulforhodamine B assay; assay type: functional; method in brief: as §1
A549 = assay: Growth inhibition of human A549 cells measured after 48 hrs by sulforhodamine B assay; assay type: functional; method in brief: as §1
HCC 2998 = assay: Growth inhibition of human HCC 2998 cells measured after 48 hrs by sulforhodamine B assay; assay type: functional; method in brief: as §1
NCI-H522 = assay: Growth inhibition of human NCI-H522 cells measured after 48 hrs by sulforhodamine B assay; assay type: functional; method in brief: as §1
OVCAR-3 = assay: Growth inhibition of human OVCAR-3 cells measured after 48 hrs by sulforhodamine B assay; assay type: functional; method in brief: as §1
DMS-273 = assay: Growth inhibition of human DMS-273 cells measured after 48 hrs by sulforhodamine B assay; assay type: functional; method in brief: as §1
OVCAR-8 = assay: Growth inhibition of human OVCAR-8 cells measured after 48 hrs by sulforhodamine B assay; assay type: functional; method in brief: as §1
U-251 = assay: Growth inhibition of human U-251 cells measured after 48 hrs by sulforhodamine B assay; assay type: functional; method in brief: as §1
HCT-116 = assay: Growth inhibition of human HCT-116 cells measured after 48 hrs by sulforhodamine B assay; assay type: functional; method in brief: as §1
SNB-78 = assay: Growth inhibition of human SNB-78 cells measured after 48 hrs by sulforhodamine B assay; assay type: functional; method in brief: as §1
SF-268 = assay: Growth inhibition of human SF-268 cells measured after 48 hrs by sulforhodamine B assay; assay type: functional; method in brief: as §1

CC(C)[C@H]1NC(=O)C[C@H]2/C=C/CCSSC[C@@H](NC1=O)C(=O)NCC(=O)NCC(=O)O2 gave a GI50 (MKN-1) of 12 µM, a GI50 (SNB-75) of 0.95 µM and a GI50 (KM12) of 12 µM. The GI50 (NCI-H460) was 15 µM, the GI50 (HCT-15) was 100 µM and the GI50 (SK-OV-3) was 12 µM. It also gave a GI50 (RXF 631) of 91 µM, a GI50 (MKN-7) of 47 µM and a GI50 (SF-539) of 3.3 µM. The GI50 [1] was 13 µM, the GI50 (SF-295) was 40 µM and the IC50 [2] was 1.32 µM. The GI50 (OVCAR-4) was 46 µM, the GI50 (MDA-MB-231) was 9.2 µM and the GI50 (MKN-28) was 95 µM. It also gave a GI50 (DU-145) of 5.4 µM, a GI50 (NCI-H23) of 36 µM and a GI50 (St-4) of 81 µM. For the same compound, the GI50 (ACHN) was 43 µM, the GI50 (MKN-74) was 16 µM and the “Ratio IC50” value [3] was 14. For the same compound, the GI50 (MCF7) was 33 µM, the GI50 (HT-29) was 2.7 µM and the IC50 (Histone deacetylase 1) was 0.0924 µM. It also gave a GI50 [4] of 39 µM, a GI50 (LOX IMVI) of 2.9 µM and a GI50 [5] of 18 µM. It also gave a GI50 (OVCAR-5) of 3.1 µM, a GI50 (MKN-45) of 100 µM and a GI50 (DMS-114) of 5.2 µM. The GI50 (NCI-H226) was 61 µM, the GI50 (PC-3) was 11 µM and the GI50 (A549) was 10 µM. The GI50 (HCC 2998) was 13 µM, the GI50 (NCI-H522) was 0.68 µM and the GI50 (OVCAR-3) was 13 µM. It also gave a GI50 (DMS-273) of 47 µM, a GI50 (OVCAR-8) of 18 µM and a GI50 (U-251) of 17 µM. The GI50 (HCT-116) was 2.5 µM, the GI50 (SNB-78) was 0.61 µM and the GI50 (SF-268) was 12 µM.

CC(C)[C@H]1NC(=O)C[C@H]2/C=C/CCSSC[C@@H](NC1=O)C(=O)N[C@@H](C)C(=O)NCC(=O)O2 showed a GI50 (MKN-1) of 14 µM, a GI50 (SNB-75) of 14 µM and a GI50 (KM12) of 15 µM. The GI50 (NCI-H460) was 43 µM, the GI50 (HCT-15) was 100 µM and the GI50 (SK-OV-3) was 16 µM. The GI50 (RXF 631) was 100 µM, the GI50 (MKN-7) was 43 µM and the GI50 (SF-539) was 15 µM. For the same compound, the GI50 [1] was 17 µM, the GI50 (SF-295) was 51 µM and the IC50 [2] was 1.02 µM. For the same compound, the GI50 (OVCAR-4) was 22 µM, the GI50 (MDA-MB-231) was 16 µM and the GI50 (MKN-28) was 24 µM. For the same compound, the GI50 (DU-145) was 15 µM, the GI50 (NCI-H23) was 27 µM and the GI50 (St-4) was 62 µM. For the same compound, the GI50 (ACHN) was 100 µM, the GI50 (MKN-74) was 18 µM and the “Ratio IC50” value [3] was 6. For the same compound, the GI50 (MCF7) was 17 µM, the GI50 (HT-29) was 12 µM and the IC50 (Histone deacetylase 1) was 0.184 µM. For the same compound, the GI50 [4] was 21 µM, the GI50 (LOX IMVI) was 4.5 µM and the GI50 [5] was 27 µM. For the same compound, the GI50 (OVCAR-5) was 15 µM, the GI50 (MKN-45) was 100 µM and the GI50 (DMS-114) was 15 µM. It also gave a GI50 (NCI-H226) of 21 µM, a GI50 (PC-3) of 13 µM and a GI50 (A549) of 18 µM. For the same compound, the GI50 (HCC 2998) was 13 µM, the GI50 (NCI-H522) was 1.7 µM and the GI50 (OVCAR-3) was 16 µM. For the same compound, the GI50 (DMS-273) was 47 µM, the GI50 (OVCAR-8) was 31 µM and the GI50 (U-251) was 17 µM. It also gave a GI50 (HCT-116) of 11 µM, a GI50 (SNB-78) of 13 µM and a GI50 (SF-268) of 17 µM.
